Measured values: ChEMBL document CHEMBL1649378, “Synthesis and biological evaluation of new derivatives of 2-substituted 4-hydroxybutanamides as GABA uptake inhibitors” (Eur J Med Chem, 2011)

Tests used:
[1] = biological target: Sodium- and chloride-dependent GABA transporter 1 (Mus musculus) (UniProt P31648); assay: Inhibition of NO711 binding to mouse GAT1 by MS-binding assay; design: inhibition: concentration or dose not given beside the values; details: for inhibition: concentration not given here
Outline: (§1)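 Binding assay on murine GAT1 with unlabelled NO711 as marker, quantified by LC-MS/MS on a triple quadrupole instrument. Compounds were first screened at 100 μM. Those cutting NO711 binding by at least 50% were rated active and then given pKi values.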

[2] = test system: Sodium- and chloride-dependent GABA transporter 2 (Mus musculus); assay: Inhibition of [3H]GABA uptake at GAT2 expressed in HEK cells; design: inhibition: concentration or dose not given beside the values; details: HEK293; for inhibition: concentration not given here
[3] = biological target: Sodium- and chloride-dependent GABA transporter 1 (Mus musculus) (UniProt P31648); assay: Inhibition of [3H]GABA uptake at GAT1 expressed in HEK cells; design: inhibition: concentration or dose not given beside the values; details: HEK293; for inhibition: concentration not given here
[4] = test system: Sodium- and chloride-dependent GABA transporter 3 (Mus musculus); assay: Inhibition of [3H]GABA uptake at GAT3 expressed in HEK cells at 100 uM; details: HEK293
[5] = test system: Sodium- and chloride-dependent GABA transporter 2 (Mus musculus); assay: Inhibition of [3H]GABA uptake at GAT2 expressed in HEK cells at 100 uM; details: HEK293
[6] = biological target: Sodium- and chloride-dependent GABA transporter 1 (Mus musculus) (UniProt P31648); assay: Remaining NO711 binding to mouse GAT1 by MS-binding assay
HEK293 = assay: Inhibition of [3H]GABA uptake at GAT4 expressed in HEK cells at 100 uM; assay type: cell-based
Outline: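 [³H]GABA uptake measured in HEK cells stably transfected with the individual murine GABA transporter subtypes GAT1–GAT4. Compounds were first screened at 100 μM, and results are given as % remaining GABA uptake (means). Those cutting uptake by at least 50% were rated active and then given pIC50 values.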

[7] = biological target: Sodium- and chloride-dependent GABA transporter 1 (Mus musculus) (UniProt P31648); assay: Inhibition of [3H]GABA uptake at GAT1 expressed in HEK cells at 100 uM; details: HEK293
[8] = biological target: Sodium- and chloride-dependent GABA transporter 1 (Mus musculus) (UniProt P31648); assay: Inhibition of NO711 binding to mouse GAT1 at 100 uM by MS-binding assay; outline: as §1

SMILES | inhibition [2] [%] | inhibition [3] [%] | pIC50 [2] | pIC50 [3] | remaining binding [6] [%] | also measured
COc1ccc(CNC(=O)C(CCO)N2CCN(C(c3ccc(F)cc3)c3ccc(F)cc3)CC2)cc1 (racemic) | 65 | 93 |  |  |  | inhibition [1]: 101%
COc1ccc(CNC(=O)C(CCO)N2CCN(C(c3ccccc3)c3ccccc3)CC2)cc1 (racemic) |  |  |  |  |  | inhibition [4]: 61%; inhibition [5]: 78%
Cc1ccc(CNC(=O)C(CCO)N2CCN(C(c3ccc(F)cc3)c3ccc(F)cc3)CC2)cc1 (racemic) |  |  | 4.44 | 4.23 | 92 | 
NC(=O)C(CCO)N1CCN(C(c2ccc(F)cc2)c2ccc(F)cc2)CC1 (racemic) | 84 | 66 |  |  |  | inhibition [1]: 106%
NC(=O)C(CCO)N1CCNCC1 (racemic) | 110 | 84 |  |  |  | 
O=C(NCCc1ccccc1)C(CCO)N1CCN(C(c2ccc(F)cc2)c2ccc(F)cc2)CC1 (racemic) |  | 69 | 4.43 |  |  | inhibition [1]: 98%
O=C(NCCc1ccccc1)C(CCO)N1CCN(C(c2ccccc2)c2ccccc2)CC1 (racemic) |  |  |  |  |  | inhibition [4]: 80%; inhibition [5]: 93%
O=C(NCc1ccc(Cl)cc1)C(CCO)N1CCN(C(c2ccc(F)cc2)c2ccc(F)cc2)CC1 (racemic) |  |  | 4.35 | 4.14 | 102 | 
O=C(NCc1ccc(Cl)cc1)C(CCO)N1CCNCC1 (racemic) | 98 | 79 |  |  |  | 
O=C(NCc1ccc(F)cc1)C(CCO)N1CCN(C(c2ccc(F)cc2)c2ccc(F)cc2)CC1 (racemic) |  |  | 4.13 | 4.03 | 75 | 
O=C(NCc1ccccc1)C(CCO)N1CCC(Cc2ccccc2)CC1 (racemic) | 49 | 75 |  |  |  | inhibition [1]: 86%
O=C(NCc1ccccc1)C(CCO)N1CCNCC1 (racemic) | 98 | 63 |  |  |  | inhibition [1]: 76%
O=C(NCc1ccccc1)C(CCO)N1CCOCC1 (racemic) | 98 | 113 |  |  |  | inhibition [1]: 95%
O=C(NCc1ccccc1Cl)C(CCO)N1CCN(C(c2ccccc2)c2ccccc2)CC1 (racemic) |  |  |  |  |  | inhibition [4]: 73%; inhibition [7]: 83%; inhibition [5]: 72%
O=C(NCc1ccccc1F)C(CCO)N1CCN(C(c2ccc(F)cc2)c2ccc(F)cc2)CC1 (racemic) | 65 | 97 |  |  | 92 | 

The next lines start with results.

inhibition [2] [%] | inhibition [3] [%] | pIC50 [2] | pIC50 [3] | remaining binding [6] [%] | SMILES | also measured
 |  |  |  | 61 | Cc1ccc(CNC(=O)C(CCO)N2CCN(C(c3ccccc3)c3ccccc3)CC2)cc1 (racemic) | 
 |  |  |  | 98 | NC(=O)C(CCO)N1CCN(C(c2ccccc2)c2ccccc2)CC1 (racemic) | inhibition [4]: 83%
 |  | 4.56 | 4.88 |  | O=C(NCc1ccc(Cl)cc1)C(CCO)N1CCN(C(c2ccccc2)c2ccccc2)CC1 (racemic) | pKi [1]: 4.33
 |  |  | 4.84 |  | O=C(NCc1ccc(F)cc1)C(CCO)N1CCN(C(c2ccccc2)c2ccccc2)CC1 (racemic) | pKi [1]: 4.82; inhibition [5]: 52%
 |  | 4.33 | 4.19 | 63 | O=C(NCc1ccccc1)C(CCO)N1CCN(C(c2ccc(F)cc2)c2ccc(F)cc2)CC1 (racemic) | 
 |  | 4.47 | 4.66 |  | O=C(NCc1ccccc1)C(CCO)N1CCN(C(c2ccccc2)c2ccccc2)CC1 (racemic) | pKi [1]: 4.96; inhibition [4]: 46%; inhibition (HEK293): 54%
 |  | 4.17 | 4.2 | 93 | O=C(NCc1ccccc1Cl)C(CCO)N1CCN(C(c2ccc(F)cc2)c2ccc(F)cc2)CC1 (racemic) | 
 |  | 4.33 | 4.48 |  | O=C(NCc1ccccc1F)C(CCO)N1CCN(C(c2ccccc2)c2ccccc2)CC1 (racemic) | inhibition [8]: 55%
